TPT1 inh – blocks Candida albicans tRNA 2'-phosphotransferase | recombinant caTPT1, FP RNA substrate dephosphorylation | inhibition, % at 5 µM | 0.81% of 300,000 active | AID 1962;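 active = inhibition above the mean of all tested compounds plus 3 SD, set per screening campaign, cut at about 24% in these data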;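 also: plate controls were DMSO alone for no effect and ferristatin control at 100 nM for full effect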
HNF4A DNA FP – change in binding of human HNF4 alpha to DNA; P41235; HNF4a-FITC DNA binding, fluorescence polarization, 1 h; activity change, % at 10 µM; 0.3% of 360,000 active; AID 1224865; in the data active = activity change above about 30%, passing the limit was not always enough
Rpn11 inh – Rpn11 (human) deubiquitinase inhibition. 0.59% of 360,000 active. AID 588493. human 26S proteasome, Ub4-pepOG fluorescence polarization; 20S core pre-blocked with epoxomicin. calls only at 20 µM;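 active = inhibition at 20 µM, scaled to each plate's controls, above about 33%, limit read from the data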
Target sequence (O00487 whole entry, looked up): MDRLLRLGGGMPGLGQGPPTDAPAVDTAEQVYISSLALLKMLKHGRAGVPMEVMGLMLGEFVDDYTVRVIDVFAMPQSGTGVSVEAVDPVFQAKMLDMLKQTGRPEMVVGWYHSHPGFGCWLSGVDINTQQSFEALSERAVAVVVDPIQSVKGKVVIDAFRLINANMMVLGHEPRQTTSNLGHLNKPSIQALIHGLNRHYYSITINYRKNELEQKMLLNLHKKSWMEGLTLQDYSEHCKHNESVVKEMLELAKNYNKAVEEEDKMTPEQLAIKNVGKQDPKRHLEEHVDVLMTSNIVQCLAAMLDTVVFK
CSN inh – inhibitors of human CSN-mediated cullin deneddylation. Q92905. Purified CSN, SCF-Nedd8-OG deneddylation, fluorescence polarization. inhibition, % at 12.5 µM. 0.38% of 360,000 active. AID 651999;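 active = pattern-corrected inhibition above about 35%, with an unprinted fluorescence ratio check between 0.5 and 1.5, limit read from the data, passing the limit was not always enough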;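 also: 0% = enzyme with substrate and 100% = substrate without enzyme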
Target sequence (Q92905 whole entry, looked up, one chain of several): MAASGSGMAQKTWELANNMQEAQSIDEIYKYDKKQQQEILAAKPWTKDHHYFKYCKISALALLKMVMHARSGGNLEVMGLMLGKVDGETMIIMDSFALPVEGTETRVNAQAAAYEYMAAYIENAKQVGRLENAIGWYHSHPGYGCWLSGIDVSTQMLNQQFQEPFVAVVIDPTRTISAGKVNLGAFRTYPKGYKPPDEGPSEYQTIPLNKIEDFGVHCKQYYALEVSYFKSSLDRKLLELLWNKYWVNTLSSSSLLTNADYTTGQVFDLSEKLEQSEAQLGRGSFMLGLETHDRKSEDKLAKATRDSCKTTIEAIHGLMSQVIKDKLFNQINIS
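Schedule: reaction 90 min, room temperature / Assay system: HEK293T-derived human Csn5 enzyme / Input: Csn5 at 0.24 nM final / Measure: inhibition of Csn5 cleavage, % / Control set: substrate-only high control, full reaction low control / Technique: fluorescence polarization of the substrate / Buffer or medium: Tris/NaCl/DTT buffer, pH 7.5 / Reagent: SCFSkp2-Nedd8OG substrate at 10 nM final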
CRFR2-BP antag – blocks CRF-induced signaling of the CRF-BP/CRF-R2 complex; inhibition, % at 11.8 µM; HEK293 CRF-R2/CRF-BP, CRF-induced calcium fluorescence; AID 588475; 0.59% of 350,000 active;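 active = inhibition of the ligand-induced calcium signal above about 50% at the single tested concentration, limit read from the data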
CRFR2-BP ag – agonists of human CRF-binding protein/CRF-R2 receptor complex; 0.46% of 350,000 active; HEK293 CRF-R2/CRF-BP, calcium dye fluorescence (FLIPR); percent of saturating CRF peptide response; AID 588473; activation, % at 13.2 µM;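 active = activation of at least 50%, plus an integration ratio under a set limit after plate pattern correction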;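 also: plate controls were neutral control wells without compound for no effect and CRF at EC100 for full effect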
* = called active by the depositor; i = inactive; · = not tested or not shown; + = active, no number. The list is not random: actives were taken first. Their share in the collection is about 2.3%.

SMILES	TPT1 inh	HNF4A DNA FP	Rpn11 inh	CSN inh	CRFR2-BP antag	CRFR2-BP ag
COc1ccc(C)cc1NC(=O)N1CCCc2ccccc21	-0.3	0.6	i	1.5	52.6*	1.8
CCC(C)NS(=O)(=O)c1ccc(OCC(=O)NCc2ccccn2)cc1 (stereo not given)	-0.9	-3.7	i	-5.6	51.4*	14.0
CN1CC=C2C(C#N)=C(N)C(C#N)(C#N)C(CCc3ccccc3)C2C1 (stereo not given)	-31.3	-36.6	i	-13.1	-58.5	59.4*
O=C(C[C@H]1C[C@H](C(=O)N2CCCCC2)[C@@]2(CCc3ccccc3)c3[nH]c4ccc(Cl)cc4c3CCN2C1=O)NCCN1CCOCC1	·	-1.2	i	-2.7	-3.4	57.4*
O=C(CN1C(=O)NC2(CCCC2)C1=O)NCc1ccc(F)cc1	·	0.4	i	-3.6	11.3	1.1
Cc1cc(C(=O)Nc2cccc3ncccc23)no1	1.6	6.8	i	0.0	-2.2	-0.1
c1ccc2c(c1)OCCOCCOCCOCCOc1ccccc1OCCOCCOCCO2	0.6	0.8	i	-8.3	50.2*	0.6
Cc1ccc(NC(=O)CN2C(=O)S/C(=C\c3ccc(-c4cccc(C(=O)O)c4C)o3)C2=O)cc1	5.8	·	·	·	·	·
Cc1cc(Cl)cc(C)c1OCCCCN1CCOCC1	-1.5	23.4	i	0.5	-7.8	-2.3
COc1cc(-c2ccc3oc(-c4ccsc4)cc(=O)c3c2)cc(OC)c1OC	·	0.4	i	1.3	1.9	-2.5
O=C1NC(=Nc2ccccc2)S/C1=C/c1cccs1	-1.2	63.8*	i	-1.5	14.2	-1.2
O=c1oc2ccc3ccccc3c2cc1-c1nnc(-c2ccccc2)o1	2.2	2.9	i	1.6	61.2*	2.4
C=CC(=O)Nc1cccc(Nc2nc(N[C@H]3CC[C@H](N(C)C)CC3)nc3c2ncn3C(C)C)c1	·	40.3	+	111.9*	-5.5	-0.7
CCOc1ccc(CNC(=O)CCC(=O)N2Cc3cccc(OC)c3Oc3ncccc32)cc1	-1.3	1.6	i	-3.6	52.1*	-0.9
c1ccc(CSc2nnnn2-c2ccc3c(c2)OCCO3)nc1	0.8	-1.7	i	4.2	-2.4	3.9
COc1ccc(C(=O)/C(C#N)=N/Nc2cccc([N+](=O)[O-])c2)cc1	·	-2.1	i	0.8	56.9*	27.9
O=c1/c(=C\c2ccc(O)cc2)sc2nc(-c3ccccc3)c(-c3ccccc3)n12	14.6	52.1*	i	13.5	-1.2	3.9
O=C(COC(=O)CCc1ccc(S(=O)(=O)N2CCOCC2)cc1)Nc1ccccc1OC(F)F	·	-0.7	i	0.9	105.0*	2.4
CC(C)(C)c1ccc(C(=O)NCCCn2ccnc2)cc1	-0.9	-0.6	i	1.4	7.7	-0.9
CCC(CC)C(=O)N(c1ccc(F)cc1)C1C=CS(=O)(=O)C1 (stereo not given)	0.6	0.9	i	-4.6	-4.2	0.2
CC(=O)Nc1cccc(N/C(N)=N/c2nc(C)cc(C)n2)c1	0.2	0.9	i	-0.1	12.6	-1.3
N#Cc1cc2cc3c(cc2nc1Cl)OCCO3	·	18.0	i	61.2*	-19.6	-0.5
Cc1cc(NC(=O)c2cc(-c3ccccn3)nc3c(Cl)cccc23)no1	-1.3	-1.7	i	1.9	-5.7	0.0
CCOC(=O)c1cc(=O)cc(C(=O)OCC)o1	-3.0	2.4	i	-2.0	50.2*	-2.0
COc1ccc(OC)c(NC(=O)c2[nH]c(C)c(C(C)=O)c2C)c1	2.6	1.2	i	-0.8	76.8*	-3.3
SMILES	TPT1 inh	HNF4A DNA FP	Rpn11 inh	CSN inh	CRFR2-BP antag	CRFR2-BP ag
CC(=O)Nc1ccc(S(=O)(=O)N2CCN(C(=O)c3ncoc3-c3ccccc3F)CC2)cc1	0.5	0.2	i	5.5	3.0	0.2
O=C1c2cc(O)cc(O)c2C(=O)c2c1cc(O)c([C@@H](CO)CCO)c2O	16.8	19.1	i	29.6	-6.6	0.4
COc1cc(/C=C2\C(=O)NN(c3ccccc3)C2=O)ccc1OCC(N)=O	-3.5	·	·	·	·	·
CC(=O)c1cccc(NC(=O)C2(c3ccccc3)CC2(Cl)Cl)c1 (stereo not given)	-2.4	-1.3	i	1.0	-10.2	2.0
Cc1ccc(C(=O)N(c2ccccn2)C(C)c2ccco2)cc1 (stereo not given)	-1.4	-0.8	i	-1.0	-17.2	-1.1
CN(C)CCCN(C(=O)c1ccc(S(=O)(=O)N2CCc3ccccc32)cc1)c1nc2ccc(F)cc2s1	0.3	6.5	i	6.6	-11.5	3.6
CCCCCC/C(=N/O)c1ccccn1	-2.6	0.7	i	3.8	58.8*	-0.6
COc1cccc(C2C(C(=O)c3sc(C)nc3C)=C(O)C(=O)N2CCN2CCOCC2)c1OC (stereo not given)	-1.2	-0.1	i	-1.6	9.9	0.3
CCOC(=O)c1cc(NC(=O)Nc2cc(C)ccn2)c(C)nc1C	-2.4	-1.8	i	2.0	113.3*	-2.1
COc1cc(/C=N/N=C2/NC(=O)C(Cc3ccccc3)S2)ccc1O (stereo not given)	-3.9	-6.1	i	3.8	-8.2	0.3
COc1cccc(C(=O)OCC(=O)NCCC2=CCCCC2)c1	·	-1.3	i	3.6	102.8*	-5.5
O=S(=O)(NC1CCCCC1NS(=O)(=O)c1ccc(F)cc1)c1ccc(F)cc1 (stereo not given)	-3.6	-1.3	i	4.0	-10.1	-1.2
Cc1nnc(C)n1/N=C/c1cccs1	-2.9	1.0	i	3.6	55.1*	1.4
Cc1cccc(/N=C/c2c(O)[nH]c3ccccc23)n1	1.4	19.6	i	4.1	-1.2	-0.3
CC1(C(=O)Nc2cccc(-n3cnnn3)c2)Cc2ccccc2C(=O)O1 (stereo not given)	·	4.4	i	100.6*	16.9	-0.3
O=C(O)c1cccc(-n2cccc2/C=C2/NC(=O)N(c3cccc(Cl)c3)C2=O)c1	7.8	-26.8	i	35.1*	5.6	-0.1
Cc1nc(CNS(=O)(=O)c2ccc3ccccc3c2)cs1	-2.8	3.7	i	1.9	64.7*	-2.5
Fc1ccc(N=c2ssnc2Cl)c(F)c1	-3.2	-0.1	i	-2.7	-10.2	69.8*
CN1c2ccccc2C(C)(C)C12C=Cc1cc(O)ccc1O2 (stereo not given)	13.2	34.6*	+	25.8	-15.9	0.6
NC(=O)c1ccc(NC(=O)COC(=O)/C=C/c2ccc(Br)o2)cc1	·	-22.1	i	48.2*	-2.5	0.8
CC1(C)CC[C@]2(C(=O)O)CC[C@]3(C)C(=CC[C@@H]4[C@@]5(C)CC[C@H](O[C@@H]6O[C@H](C(=O)O)[C@@H](O)[C@H](O[C@@H]7OC[C@H](O)[C@H](O)[C@H]7O)[C@H]6O)C(C)(C)[C@@H]5CC[C@]43C)[C@@H]2C1	·	-3.0	i	3.2	-226.8	255.9*
Cc1ccc(S(=O)(=O)CCC(=O)c2cccc([N+](=O)[O-])c2)cc1	-4.2	1.2	i	0.7	-51.4	-4.2
Cc1nn(-c2ccccc2)c(NC(=O)c2cccs2)c(-c2ccccc2Cl)c1=O	-2.4	4.3	i	-1.1	111.0*	2.6
